Screening results as filed in PubChem.
esBAF inh: blocks esBAF chromatin remodeling in mouse ES cells | reporter increase, % at 12.5 µM | Bmi1-luciferase knock-in reporter, 24 h; 100% = twice the neutral-well signal | 350,000 compounds, 2% hits; in the data active means activation above about 40%; inconclusive means no clear call, values can overlap the other calls;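 further: 0% = median of the plate's neutral control wells and 100% = double that signal; a rise in the Bmi1 reporter signal indicates esBAF inhibition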
MITF act: MITF TRPM1 promoter activation in melanoma cells; SK-MEL-5 TRPM1-promoter luciferase, 24 h; % of positive control, neutral wells = 0; activation, % at 12.5 µM; 300,000 compounds, 0.75% hits; AID 588334;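 active means mean activation of at least 80% with every replicate also reaching 80%; inconclusive means mean reaches 80% but some replicate falls short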;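 further: 0% = neutral control wells and 100% = parthenolide positive control wells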
XiGFP reactiv: activators of X-chromosome reactivation in mouse fibroblasts. activation, % at 7.58 µM. 360,000 compounds, 0.055% hits. XiGFP mouse fibroblasts, % GFP-positive cells imaging, 3 d; cells co-treated with 5-aza-dC sensitizer; scaled so ellipticine positive control = 100%;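 active means mean normalized replicate activation at least 10% and every replicate at or above 10%; inconclusive means only one of the two criteria met; inactive means mean below 10% and not all replicates reach 10%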;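 further: 0% = median of on-plate neutral control wells and 100% = ellipticine 6 µM median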
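System: SV40-immortalized XiGFP fibroblast cells, line 68-5-11 / Incubation: 3-day compound exposure, then 15 min fixation at room temperature / Compound: single concentration per compound, delivered by pin transfer / Buffer or medium: DMEM plus 5-aza-dC sensitizer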
Casp6 inh: blocks human caspase-6 cleavage activity | inhibition, % at 12.5 µM | purified caspase-6, Z-VEID-R110 cleavage fluorescence | 350,000 compounds, 0.53% hits;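 active means mean inhibition across replicates at least about 35%, with every replicate also reaching that limit, limit read from the data; inconclusive means only one of the two criteria met; inactive means neither criterion met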;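 further: 0% = median of neutral control wells and 100% = no fluorescence left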
NSD2 HMT inh: blocks human histone methyltransferase NSD2; NSD2 peptide methylation, AlphaScreen, 120 min; inhibition, % at 12.5 µM; 310,000 compounds, 0.54% hits; O96028; AID 743445; in the data active means inhibition above about 50%
Target sequence (O96028 whole entry, looked up): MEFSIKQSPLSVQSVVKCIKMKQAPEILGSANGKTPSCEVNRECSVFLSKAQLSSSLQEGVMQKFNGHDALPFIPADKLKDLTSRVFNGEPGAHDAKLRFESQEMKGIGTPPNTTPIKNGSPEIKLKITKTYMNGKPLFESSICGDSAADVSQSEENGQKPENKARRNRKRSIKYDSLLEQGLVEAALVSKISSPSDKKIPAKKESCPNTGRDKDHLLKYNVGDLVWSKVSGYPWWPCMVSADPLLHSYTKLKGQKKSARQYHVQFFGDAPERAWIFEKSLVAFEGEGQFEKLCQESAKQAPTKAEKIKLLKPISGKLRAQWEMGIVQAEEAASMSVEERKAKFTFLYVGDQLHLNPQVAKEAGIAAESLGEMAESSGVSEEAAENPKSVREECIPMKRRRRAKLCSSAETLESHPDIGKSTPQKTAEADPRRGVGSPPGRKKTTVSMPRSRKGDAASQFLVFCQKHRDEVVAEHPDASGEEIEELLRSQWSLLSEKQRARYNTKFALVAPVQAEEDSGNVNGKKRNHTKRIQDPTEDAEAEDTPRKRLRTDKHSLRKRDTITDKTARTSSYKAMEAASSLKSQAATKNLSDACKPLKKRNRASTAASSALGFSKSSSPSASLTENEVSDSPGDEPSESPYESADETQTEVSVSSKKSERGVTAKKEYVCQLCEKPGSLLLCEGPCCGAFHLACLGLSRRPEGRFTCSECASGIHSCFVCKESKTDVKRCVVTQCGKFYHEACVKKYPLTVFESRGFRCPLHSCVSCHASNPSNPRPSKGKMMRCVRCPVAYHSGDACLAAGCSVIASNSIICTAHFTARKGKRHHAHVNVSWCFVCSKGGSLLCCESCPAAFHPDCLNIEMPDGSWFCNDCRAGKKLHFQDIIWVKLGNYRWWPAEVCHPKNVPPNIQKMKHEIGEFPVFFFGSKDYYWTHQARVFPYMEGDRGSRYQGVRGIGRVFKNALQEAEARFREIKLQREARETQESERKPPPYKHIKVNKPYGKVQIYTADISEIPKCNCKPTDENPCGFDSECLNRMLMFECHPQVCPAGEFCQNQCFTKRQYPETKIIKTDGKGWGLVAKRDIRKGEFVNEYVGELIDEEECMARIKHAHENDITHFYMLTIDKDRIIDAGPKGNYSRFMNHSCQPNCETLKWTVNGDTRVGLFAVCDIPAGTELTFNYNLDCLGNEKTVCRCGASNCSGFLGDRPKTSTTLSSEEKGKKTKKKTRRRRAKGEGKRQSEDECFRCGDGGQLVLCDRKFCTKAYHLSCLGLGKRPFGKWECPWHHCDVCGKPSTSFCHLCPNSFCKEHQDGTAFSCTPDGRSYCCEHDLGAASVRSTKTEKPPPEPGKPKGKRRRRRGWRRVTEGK
Wnt bcat act: Wnt/beta-catenin pathway activation; Wnt/beta-catenin reporter cell assay, activator, plate reader; activation, % at 9.35 µM; 300,000 compounds, 1.2% hits; AID 743398; in the data active means activation above about 30%, passing the limit was not always enough; inconclusive means no clear call, values can overlap the other calls;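 further: 0% = neutral control wells and 100% = positive control wells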
Starred values were filed as active, the others as inactive; u = inconclusive; x = not tested or not shown. The list is not random: actives were taken first. Their share in the collection is about 3%.

SMILES	esBAF inh	MITF act	XiGFP reactiv	Casp6 inh	NSD2 HMT inh	Wnt bcat act
COc1ccc([C@@H]2CC=CC[C@@H](C)Oc3ccccc3C(=O)N(C)[C@@H](C)C(=O)N2)c(OC)c1 (mixture of isomers)	x	x	0	x	x	x
CCN(CC)c1ccc(Nc2nc(-c3cccnc3)cs2)cc1	60*	112*	0	-1	7	29
Cc1ccc(/C(N)=N/OC(=O)Cc2cccs2)cc1	55*	111*	x	x	1	x
C[C@@H]1CCCCO[C@H](CN(C)C(=O)Cc2ccccc2)[C@@H](C)CN([C@H](C)CO)C(=O)c2cc(NS(=O)(=O)c3ccc(Cl)cc3)ccc2O1	-3	x	0	-5	x	x
FC(F)Sc1ccc(Nc2ncnc3nc[nH]c23)cc1	-3	95*	x	x	-2	x
CNS(=O)(=O)c1cccc(C(=O)OCC(=O)/C=C2/N(C)c3ccccc3C2(C)C)c1	x	-4	1	4	2	-9
COc1ccc2c3n([n+]([O-])c2c1)CCN=C3c1ccc(Cl)cc1	42*	15	0	0	x	9
Cn1c(-c2ccccc2)c(/C=N/NC(=O)c2ccc(O)cc2)c2ccccc21	63*	1	x	0	1	29
CC(=O)Nc1c(Cl)cc2c(c1Cl)Cc1ccccc1-2	x	3	0	1	-1	3
O=C(O)c1ccc(-c2nnc(-c3cccc(Br)c3)o2)cc1	71*	64	0	-4	0	12
Cc1nn(-c2ccccc2)c(N)c1-c1ccccc1	67*	114*	0	x	6	u
O=C(Nc1cccnc1)c1cc(-c2ccc(Br)cc2)on1	26	x	0	2	x	50*
CO[C@@H]1CN(C)C(=O)c2ccc(NC(=O)c3nc4ccccc4s3)cc2OC[C@@H](C)N(Cc2cccnc2)C[C@H]1C	46*	x	1	x	x	x
O=C(Nc1ccc(S(=O)(=O)Nc2ncccn2)cc1)c1ccc(F)c(S(=O)(=O)N2CCOCC2)c1	0	-1	1	-1	2	-2
CCOC(=O)c1c(C)[nH]c(N=Nc2cccc(C)c2)c1C	79*	103*	x	x	x	x
COc1ccc(CNC(=O)COC(=O)c2c(NC(C)=O)sc(C)c2C)cc1	3	-1	0	-2	-3	3
C[C@@H]1CCCCO[C@H](CN(C)S(=O)(=O)c2ccccc2)[C@H](C)CN([C@H](C)CO)C(=O)c2cc(NC(=O)Nc3ccccc3)ccc2O1	6	x	x	-3	x	x
COc1ccc(-c2cc3ccc(O)cc3oc2=O)cc1	-2	89*	0	3	-8	1
C[C@@H]1CN([C@@H](C)CO)C(=O)c2cc(NC(=O)Nc3ccc4c(c3)OCO4)ccc2O[C@@H](C)CCCCO[C@@H]1CN(C)S(=O)(=O)c1cn(C)cn1	47*	x	0	2	x	x
Cc1nn(C(=O)CNC(=O)c2ccccc2)c(C)c1C	x	6	0	-3	6	0
O=[N+]([O-])c1cccc(COc2ccc(CN3CCOCC3)cc2)c1	-17	111*	0	-5	x	9
N/C(Cc1nc(-c2ccc(Cl)cc2)cs1)=N/O	u	x	0	2	-1	37*
C[C@@H]1CN([C@@H](C)CO)C(=O)c2cc(NC(=O)C3CCCCC3)ccc2O[C@H]1CN(C)Cc1ccc(-c2ccccc2)cc1	8	x	-1	-3	x	x
CC(=O)c1ccc(OCc2cc(C(=O)N3CCN(c4ccccc4)CC3C)no2)cc1 (configuration not stated)	110*	73	0	9	-3	28
CN(C)C(=O)c1ccc(NC(=O)CSc2nnc(-c3ccc4c(c3)OCO4)o2)cc1	2	2	0	-2	2	0
SMILES	esBAF inh	MITF act	XiGFP reactiv	Casp6 inh	NSD2 HMT inh	Wnt bcat act
O=C(O)/C(=C\c1cccc(F)c1)c1ccc(S(=O)(=O)N2CCCCC2)s1	x	2	0	30	13	-2
O=C(c1cc2ccccc2oc1=O)N(Cc1cccc(Br)c1)C1CCS(=O)(=O)C1 (configuration not stated)	24	11	0	2	0	0
CCCCC(=O)Nc1ccc2oc(-c3cccnc3)nc2c1	23	39	x	x	-3	x
O=C(c1cc2ccccc2oc1=O)N(Cc1ccco1)C1CCS(=O)(=O)C1 (configuration not stated)	82*	75	x	x	3	x
Cc1cc(COc2ccccc2)oc1C(=O)O	51*	x	0	0	-1	1
Cc1noc(C)c1NC(=O)Nc1ccc2c(c1)C(=O)N([C@H](C)CO)C[C@H](C)[C@H](CN(C)CC1CCCCC1)OCCCC[C@H](C)O2	3	x	0	1	x	x
Cc1cccc(N=C2C(=O)Nc3c(Cl)cccc32)c1	-3	x	0	1	3	-1
Cc1ccc(C(=O)Nc2ccc3c(c2)OCCO3)cc1	-61	x	0	0	-5	1
O=C(CCC1CCCN(C(=O)c2cc3ccccc3o2)C1)NCc1ccc(F)c(F)c1 (configuration not stated)	56*	x	0	-2	1	-1
CC1CCN(C(=O)Nc2ccc3nsnc3c2)CC1	u	100*	x	x	-1	x
COC(=O)[C@H](CCSC)NC(=O)c1cccnc1SC	x	x	0	0	0	36*
CN=C(c1ccc(C)cc1)n1c(=S)nc(-c2ccc(C)cc2)n(C)c1=S	83*	2	0	4	-4	55*
Cc1cc(/C=C(/C#N)C(=O)Nc2ccccc2)c(C)n1-c1cccnc1	44*	52	x	2	1	x
Cc1cc(/C(N)=N/OC(=O)c2cccc(Cl)c2)no1	x	x	0	-1	0	38*
O=c1cc(-c2ccc(O)cc2)oc2cc(O)cc(O)c12	u	94*	0	2	x	46*
CC(=NCCCn1ccnc1)C1=C(O)c2ccccc2C1=O	-1	14	x	x	0	0
CCSc1nnc2c(n1)OC(C)(C)Nc1ccccc1-2	48*	12	x	0	-1	19
C=CCSc1nnc2c(n1)OC(c1cccnc1)N(C(C)=O)c1ccccc1-2 (configuration not stated)	4	0	x	x	2	-3
O=C(COc1ccc(Cl)cc1Cl)N1CCCCCC1	48*	x	x	x	-2	x
Cc1nc2ccccc2nc(=O)c1NNc1ccccc1	x	102*	0	-1	1	25
CC(C)NC(=O)Nc1ccc2c(c1)C(=O)N(C)C[C@H](C)[C@@H](CN(C)C(=O)NC(C)C)O2	x	x	0	x	x	x
Cn1nc(-c2ccccc2)nc1-c1ccccc1	u	60	0	2	x	u
COc1ccc2c3c([nH]c2c1)[C@H](CO)N(Cc1ccccc1Cl)CC31CN(C(C)=O)C1	x	x	0	x	x	x
O=C(c1ccncc1)N1CC2(C1)[C@@H](c1ccccc1)[C@@H](CO)N2C(=O)CC1CC1	x	x	0	-1	x	x
Cc1nn(-c2ccc(N3CCCCC3)nn2)c(C)c1CCC(=O)Nc1ccccc1F	17	57	0	0	-8	14
COc1ccc(Nc2nc(CC(C)=O)ns2)cc1	57*	40	x	x	1	x
C[C@@H]1CN([C@H](C)CO)C(=O)c2cc(/C=C/c3ccccc3)cnc2O[C@@H]1CN(C)C(=O)NC1CCCCC1	-9	x	0	-9	x	x
